STAT3 activator – STAT3 signaling activation; AID 871; activation (% of control), % at 5.6 µM; hit rate 0.91% among 190,000; U3A cells, IL-6 STAT3-luciferase reporter, luminescence; 100% = signal with IL-6 EC80 alone;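 active = activation above the screen-wide mean of compound activation plus 3 SD, cut at about 130% in these data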
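Test system: Human STAT1-deficient U3A cells with stable STAT3-luciferase reporter | Also added: Interleukin-6, 33 ng/mL | Timing: Compound pre-incubation 1 h before IL-6, then 6 h stimulation at 37 °C | Technique: Luciferase reporter luminescence | Read-out: Percent of IL-6-only median luminescence | Benchmarks: IL-6-only wells as 100% reference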
STAT3 inh-1 – STAT3 signaling inhibition. AID 862. inhibition, % at 5.5 µM. U3A cells, IL-6 STAT3-luciferase reporter, luminescence; host cell line lacks STAT1. hit rate 0.89% among 190,000;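 active = inhibition above the mean inhibition across all screened compounds plus 3 SD, cut at about 44% in these data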
HSP90 refold inh – HSP90 refolding inhibition in rabbit reticulocyte lysate; luciferase refolding luminescence, 3 h; inhibition, % at 5.6 µM; hit rate 0.91% among 290,000; AID 1789;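 active = inhibition above the screen-wide mean plus 3 SD, computed separately per campaign, cut at about 16% in these data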;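 also: inhibitors lower the luminescence because luciferase stays unfolded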
C8 TRAIL sens – sensitizes caspase-8 expressing cells to TRAIL; hit rate 1% among 360,000; AID 624354; inhibition (viability loss, TRAIL sensitization), % at 10 µM; NB7+C8 cells + TRAIL, ATPlite viability luminescence;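 active = compounds causing at least 50% loss of cell viability in the single-dose screen, relative to plate controls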
STAT1 blocker – reduces IFN-gamma driven STAT1 reporter signal | NIH 3T3 STAT1-luciferase reporter, luminescence | inhibition, % at 5.5 µM | hit rate 0.35% among 200,000 | AID 920;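 active = inhibition above a set limit, the mean inhibition across all tested compounds plus 3 SD, cut at about 34% in these data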
PPC-1+TRAIL kill – PPC-1 cancer cell killing with TRAIL present. PPC-1 cells + TRAIL, ATPLite viability luminescence. cell killing (% activity), % at 4 µM or 5 µM. AID 1443. hit rate 0.41% among 220,000;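 active = cell killing above 50% in the first pass at 4 µM, then a duplicate retest at 5 µM averaging 50% or more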
STAT3 inh-2 – confirmation of STAT3 signaling inhibitors. hit rate 45% among 1,200. U3A cells, IL-6 STAT3 luciferase reporter, luminescence; cell line lacks STAT1. shares compounds with STAT3 inh-1. inhibition, % at 5.7 µM;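 active = inhibition above the hit cutoff computed for the primary STAT3 screen, cut at about 44% in these data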
NFkB inh 2 – inhibits NF-kappaB, counter-screen to STAT3 inhibitors | inhibition, % at 5.7 µM | HEK293T NF-kB luciferase reporter, TNF-alpha induced | hit rate 36% among 1,200 | AID 1308 | shares compounds with STAT3 inh-1;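 active = inhibition above the mean of solvent-only control wells plus 3 SD, cutoff set per campaign, cut at about 13% in these data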
STAT1 inh STAT3c – STAT1 inhibition in STAT3 inhibitor counter-screen | shares compounds with STAT3 inh-1 | NIH 3T3 STAT1-luciferase reporter, IFN-gamma induced, luminescence | inhibition, % at 5.7 µM | hit rate 27% among 1,200 | AID 1317;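 active = inhibition above the mean plus 3 SD of solvent-only control wells, limit set per screening run, cut at about 16% in these data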
Large screens that a line does not name were inactive (follow-up assays come after a bar, where shown). Hits are enriched below; roughly 2.3% of the tested compounds scored in any of these assays.

C=CCOc1ccc(C2C(C(=O)c3cccs3)=C(O)C(=O)N2c2nnc(C)s2)cc1 (stereo not given)	none (no result: PPC-1+TRAIL kill)
Cc1cc(C)n(-c2nc(-c3cccc(Cl)c3)cs2)n1	none
CCC1=NN(C(=O)Cc2ccc([N+](=O)[O-])cc2)C(O)(C(F)(F)F)C1 (stereo not given)	none (no result: STAT3 activator, STAT3 inh-1, STAT1 blocker)
Cc1sc2ncnc(NCc3cccs3)c2c1C	STAT3 inh-1 48 | STAT3 inh-2 inactive | NFkB inh 2 inactive | STAT1 inh STAT3c inactive
Cc1ccccc1CCNC(=O)CCn1ccc2cc(S(=O)(=O)N3CCCC3)ccc21	none (no result: STAT3 activator, STAT3 inh-1, STAT1 blocker, PPC-1+TRAIL kill)
Cc1ccc(S(=O)(=O)N/N=C/c2cccc3c2OCCO3)cc1	none
O=C1c2ccccc2C(=O)N1CC1c2ccccc2CCN1C(=O)C1CCCCC1 (stereo not given)	none
O=NN(CCc1ccncc1)c1ccc(OCc2ccccc2)cc1	STAT3 inh-1 62.6 | STAT3 inh-2 57.0 | NFkB inh 2 18.9 | STAT1 inh STAT3c inactive
COc1ccc(C2CC(=O)c3c([nH]c(C(=O)OC(C)C)c3C)C2)cc1OC (stereo not given)	none
N/C(=N\OC(=O)c1cccc(Cn2cc(C(F)(F)F)ccc2=O)c1)c1ccccc1	none (no result: STAT3 activator, STAT3 inh-1, STAT1 blocker)
COc1ccc(-n2cc(-c3ccc(C)cc3)[n+]3c2SCC3)cc1	STAT3 inh-1 69 | STAT3 inh-2 75 | NFkB inh 2 inactive | STAT1 inh STAT3c 23
O=C(c1ccccc1)N1CCC(c2nc(-c3ccc(S(=O)(=O)NCC4CCCO4)cc3)no2)CC1 (stereo not given)	STAT3 inh-1 69.4 | STAT3 inh-2 inactive | NFkB inh 2 22.0 | STAT1 inh STAT3c 27.4
CC(C)(C)OC(=O)NNC(=S)NC1CCCCC1	none
Nc1cc(-c2ccc(Br)cc2)nn1Cc1ccccc1	STAT3 inh-1 67 | STAT3 inh-2 58 | NFkB inh 2 inactive | STAT1 inh STAT3c inactive
O=C1c2ccccc2C(=O)C1c1nccc2ccccc12	STAT3 inh-1 62, C8 TRAIL sens 89 | STAT3 inh-2 inactive | NFkB inh 2 49 | STAT1 inh STAT3c inactive
COc1ccccc1CCNC(=O)C(=O)NCC1OCCN1S(=O)(=O)c1ccc(Cl)cc1 (stereo not given)	none (no result: STAT3 activator, STAT3 inh-1, STAT1 blocker, PPC-1+TRAIL kill)
O=C(CN1C(=O)C(c2ccc(F)cc2)=NC12CCCC2)Nc1ccc(F)cc1	STAT3 inh-1 57.6 | STAT3 inh-2 54.1 | NFkB inh 2 13.8 | STAT1 inh STAT3c 21.7
CCOc1ccc(-c2nnc(SCC(=O)Nc3cc(C)on3)o2)cc1	STAT3 inh-1 49 | STAT3 inh-2 inactive | NFkB inh 2 16 | STAT1 inh STAT3c inactive
Oc1ccc(N=Nc2ccc3c(c2)OCCO3)c2cccnc12	STAT3 inh-1 62.9 | STAT3 inh-2 inactive | NFkB inh 2 inactive | STAT1 inh STAT3c inactive
O=C(NN1CCCCC1)c1cccc(COc2ccc(Cl)cc2)c1	none
Cc1cccc(NC(=O)c2ccc3c(c2)OCCO3)n1	none (no result: STAT3 activator, STAT3 inh-1, STAT1 blocker, PPC-1+TRAIL kill)
CC(=O)c1c(C)[nH]c(C(=O)OCC(=O)Nc2ccc(Cl)cc2[N+](=O)[O-])c1C	STAT3 inh-1 57 | STAT3 inh-2 73 | NFkB inh 2 28 | STAT1 inh STAT3c 28
N=c1c2c(n(Cc3ccccc3)c3c1CCC3)CCC2	STAT3 inh-1 49 | STAT3 inh-2 inactive | NFkB inh 2 inactive | STAT1 inh STAT3c 24
COc1ccc(NC(=O)c2ccc(-n3cncn3)c([N+](=O)[O-])c2)cc1	none
COc1ccc(-c2cn3nc4c(nc3n2)CCCC4)cc1	STAT3 inh-1 70.2 | STAT3 inh-2 inactive | NFkB inh 2 inactive | STAT1 inh STAT3c inactive
CC(C)(C)NC(=O)COC(=O)c1snc(C(=O)NC2CCCCC2)c1N	STAT3 inh-1 76 | STAT3 inh-2 72 | NFkB inh 2 22 | STAT1 inh STAT3c inactive
